# Measles CPE: protection of cells from measles virus; hit rate 1.5% among 140,000; Measles virus-infected cells, CPE protection, absorbance; AID 841; protection (pct of control), % at 4 µM; in the data active = protection mostly above about 24%, no sharp cut-off; inactive = mostly below about 26%
# RAM inhibit: yeast RAM network inhibition; AID 868; S. cerevisiae dse1pr::URA3 reporter, 5-FOA growth OD615, 2 d; analog-sensitive cbk1-as2 kinase mutant strain; hit rate 1.8% among 190,000; inhibition, % at 50 µM;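 active = inhibition above a set limit, 3 SD over mean compound inhibition, cut at about 8.4% in these data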;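 note: 0% = DMSO-only wells with no growth and 100% = 10 µM 1-NA-PP1 full growth; inhibition rescues growth on 5-FOA so higher OD means more RAM inhibition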
# Phagocyt inh: blocks phagocytosis by macrophages. J774A.1 macrophage IgG-bead phagocytosis, imaging. inhibition, % at 5 µM. hit rate 0.07% among 110,000;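 active = inhibition above the mean of the plate negative controls plus 5 SD, cut at about 13% in these data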;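 note: phagocytic index as fraction of beads internalized from green versus red external bead signal; plate controls were DMSO negative control for no effect and cytochalasin-D positive control for full effect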
# Yeast growth inh: reduces growth of yeast BB579 in restrictive medium. S. cerevisiae BB579 growth, OD615, 48 h. inhibition, % at 10 µM. hit rate 0.51% among 140,000;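 active = inhibition above a set limit, 3 SD over the mean compound inhibition, cut at about 44% in these data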
#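 Assay system – yeast BB579 (DeaD) · Dosing – single compound dose of 10 µM, 0.25% DMSO final · Detection – OD615 turbidity measurement · Buffer or medium – CSMM-D restrictive synthetic medium containing dextrose (glucose) · Benchmarks – positive control amphotericin B 10 µg/mL · Incubation – 48 h exposure, 30 °C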
# Yeast lifespan up: yeast lifespan extension. hit rate 0.68% among 130,000. S. cerevisiae growth with nicotinamide, OD615; deaD strain in restrictive glucose medium. inhibition of the nicotinamide effect, % at 10 µM;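 active = inhibition above a set limit, placed 3 SD over the median of all compounds, cut at about 26% in these data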;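 note: 0% = nicotinamide-treated wells and 100% = cells grown without nicotinamide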
#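 Measured by: optical density (absorbance) at 615 nm; System: modified budding yeast, DeaD strain; Medium: restrictive CSMM-D dextrose medium; Timing: 4 h preincubation then 48 h treatment at 30 °C.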
# Numbers without * were called inactive; / = not tested or not shown. Rows were chosen to be rich in hits. Some 3.6% of all compounds tested hit in one or more screens of this group.
SMILES,Measles CPE,RAM inhibit,Phagocyt inh,Yeast growth inh,Yeast lifespan up
CCCN(CCC)C(=O)CSc1nc2c(sc(=S)n2-c2ccc(OCC)cc2)c(=O)[nH]1,/,5,/,/,/
O=C(CCN1CCOCC1)NNC(=S)NC(=O)c1ccccc1,/,1,/,/,/
O=C(CSCCN1C(=O)c2ccccc2C1=O)Nc1ccc2ccccc2c1,2,9.2*,-5,-9,4
CC(C)(C)c1ccc(OCC(=O)NNC(=S)NC(=O)c2ccccc2[N+](=O)[O-])c(Br)c1,5,2,-2,-38,31*
CCN1C(=O)/C(=C\c2cn(-c3ccccc3)nc2-c2cccnc2)SC1=S,/,3,/,/,/
O=C(CSc1nnc(CCCOc2ccc(Cl)cc2Cl)o1)Nc1ccc(C(=O)O)cc1,3,3,-1,-32,0
C=CCN(C(=O)c1cccc(N2C(=O)C3CC=CC(C)C3C2=O)c1)c1ccccc1 (stereo not given),/,5,/,/,/
CCC(C)NC(=O)c1ccc(-n2c(=S)[nH]c3ccccc3c2=O)cc1 (stereo not given),/,4,/,/,/
O=[N+]([O-])c1ccc(C2CCCC/C2=N/OCc2ccccc2F)c([N+](=O)[O-])c1 (stereo not given),32,8,/,-34,-5
Cc1ccc(C(=O)O/N=C/c2c(N3CCOCC3)n(C)c3ccccc23)cc1,3,1,/,64*,-8
Cc1nc(-c2coc3c(CN(C)C)c(O)ccc3c2=O)cs1,35*,0,2,-31,3
O=c1cc(O)c2c(=O)n(-c3ccccc3)c3c(c2o1)CCCCC3,2,0,1,-56,78*
COc1cc(OC)cc(C(=O)N(Cc2cc3cc(C)ccc3[nH]c2=O)C(C)C)c1,44*,0,1,-31,-15
CSC1=NSC2=NC(=O)/C(=C/c3coc4ccc(O)cc4c3=O)C(=N)N12,7,2,-5,-21,5
CC1Cc2cccc3c(O)c(C(=O)c4nn[nH]n4)c(=O)n1c23 (stereo not given),2,-1,2,12,7
CS(=O)(=O)N1CCN(C(=O)C2c3ccccc3Oc3ccccc32)CC1,67*,0,0,-2,-8
O=C(N/N=C/c1coc2ccccc2c1=O)c1ccccc1,/,0,/,/,/
CC(C)(C)c1cc(C(c2cccnc2)N2CCN(CCO)CC2)cc(C(C)(C)C)c1O (stereo not given),5,-2,0,96*,18
CCCCCCCC(=O)N/N=C(/C)c1c(O)cc(C)oc1=O,6,-1,/,-13,40*
CCN(CC)CC(O)Cn1c2ccccc2c2ccccc21 (stereo not given),7,1,-3,-21,-1
C/C(=N\NC(=O)CC#N)c1ccc(Oc2ccccc2)cc1,/,0,/,/,/
COc1ccc(CC2(CO)CCN(Cc3nc(C(C)C)cs3)CC2)cc1,/,-1,/,/,/
COc1cc(OC)cc(C(=O)NCCCN2CCN(CCCNC(=O)c3cc(OC)cc(OC)c3)CC2)c1,16,0,-4,-23,41*
O=C(NC1CCCC1)C(c1ccccn1)N(C(=O)c1csnn1)C1CC1 (stereo not given),86*,1,0,-26,-24
Cc1cc(C(=O)NP(=O)(N2CC(C)OC(C)C2)N2CC(C)OC(C)C2)c(C)n1C1CC1 (stereo not given),/,2,/,/,/
SMILES,Measles CPE,RAM inhibit,Phagocyt inh,Yeast growth inh,Yeast lifespan up
C#CCNC(=O)C1=C[C@H](c2ccc(C(F)(F)F)cc2)[C@@H](CCCO)[C@H](OCC)O1,/,0,/,/,/
C=CCNC(=O)CCC(=O)NNc1nc2ccccc2c2nc(-c3ccccc3)nn12,/,2,/,/,/
O=C(CSc1nc(O)cc(=O)[nH]1)N1CCCc2ccccc21,48*,1,4,-9,1
Clc1ccc(OCc2nc3ccccc3[nH]2)cc1,/,-1,/,/,/
Cn1c(C(=O)N2COCC2(C)C)cc2c(=O)n3ccccc3nc21,22*,2,/,-55,-15
Cc1cc(C)n(C(=O)CNC(=O)/C=C/c2ccccc2)n1,/,1,/,/,/
Cc1cnc(C(=O)N2CCCC(C(=O)c3cccc(OC(C)C)c3)C2)cn1 (stereo not given),/,1,/,/,/
O=C(CC1CCCCC1)c1c(O)c2ccccc2oc1=O,25,9.6*,-1,-6,27
COc1ccc(OC)c(C2=NOC(C(=O)N3CCCc4ccccc43)C2)c1 (stereo not given),52*,0,/,-9,-2
COC(/C=C/Nc1ccc(C)cc1)=C(C#N)C#N,3,1,-1,-26,-8
O=C(/C=C\c1ccc(-c2ccccc2)o1)c1ccccc1,12,9.6*,-7,-41,15
O=C(OCc1cccc(F)c1)c1ccc2c(c1)-c1ccccc1C2=O,7,8,1,-1,-21
CCC/C=N/NC(=O)c1cccc(Br)c1,/,-1,/,/,/
CCOC(=O)N1CCN(C(=O)c2ccc3c(c2)sc2nc(-c4ccc(OC)cc4)cn23)CC1,63*,-1,0,-59,-22
Cc1cc(C(=O)OCC(=O)Nc2cc(S(=O)(=O)N(C)C)ccc2C)c2ccccc2n1,/,0,/,/,/
O=C(CSc1nnc(-c2cccs2)n1-c1ccccc1)N1CCOCC1,38*,1,-1,-22,-14
CCCC(=O)N(Cc1cc2ccccc2[nH]c1=O)c1ccccc1OC,38*,1,0,-18,-17
CC(C)COc1ccc(CSCCNC(=S)Nc2ccccc2)cc1,22,9.0*,0,-5,-4
O=C(Cc1ccccc1)NNC(=S)Nc1ccc(Cl)cc1,19*,2,-5,-5,8
COc1ccccc1NC(=O)C1=C(C)NC(=O)NC1c1ccc(C)cc1 (stereo not given),4,0,-2,11,-7
COc1ccc(S(=O)(=O)Nc2cccc(F)c2C)cc1C(=O)N1CCOCC1,/,1,/,/,/
COc1ccc(NS(=O)(=O)c2cc(NC(=O)CNC(=O)c3ccc(C)s3)ccc2Cl)cc1,12,10*,1,-18,5
O=C(O)c1ccc2nc(-c3ccccc3)sc2c1,17,0,-4,47*,-8
O=C(CCCn1c(SCC(=O)c2ccc(Cl)cc2)nc2ccccc2c1=O)NCc1ccco1,5,8.5*,1,-38,11
N#C/C(=C\c1ccc(Cl)cc1)c1nc2ncccc2[nH]1,1,0,/,25,-16
SMILES,Measles CPE,RAM inhibit,Phagocyt inh,Yeast growth inh,Yeast lifespan up
CC12CCC(C(=O)N3CCN(C(c4ccccc4)c4ccccc4)CC3)(OC1=O)C2(C)C (stereo not given),34*,0,-1,0,-18
O=C(CSc1nc2ccccc2o1)c1cc2ccccc2oc1=O,3,1,/,-13,38*
CNS(=O)(=O)c1ccc(NC(=O)c2ccccn2)cc1,5,1,-5,4,3
OCC1(CCc2ccccc2)CCN(Cc2cc(F)ccc2-n2cccn2)CC1,/,2,/,/,/
CCOc1ccc(N/C=C\C(=O)c2ccc3c(c2)OCO3)cc1,42*,2,/,-38,/
CCOc1ccc(OCC)c(N=c2oc3c(C)ncc(CO)c3cc2C(N)=O)c1,50*,1,1,-31,-25
COc1cc(C(=O)NCCOc2ccc(F)cc2)c(Br)c(OC)c1OC,/,0,/,/,/
Cc1ccc(C)c(OCCn2cc(/C=C(\C#N)C(=O)NCC3CCCO3)c3ccccc32)c1 (stereo not given),24,7,-4,-2,-7

# Screening data (PubChem BioAssay)
